Measured values collected from several papers.
Target: 1-phosphatidylinositol 3-phosphate 5-kinase (PIKFYVE, Homo sapiens, UniProt Q9Y2I7)

| SMILES | assay | setting | remaining binding |
| --- | --- | --- | --- |
| COc1cc(-c2cn(C3CCc4c(F)cccc4N(CC(F)(F)F)C3=O)nn2)ccc1-n1cnc(C)c1 (stereo not shown) | cell-free assay, competition with immobilised ligand | 1 µM | 100% |
| CN(CCCC(F)(F)F)c1nccc(-c2cnn3ncccc23)n1 | binding | 1 µM | 45% |
| CS(=O)(=O)N1CCCC(NC(=O)[C@H](CCC2CCCCC2)NC(=O)c2ccc(CNc3ncnc4c3nnn4-c3ccccc3)cc2)C1 (stereo partly shown) | cell-free assay, competition with immobilised ligand | 0.1 µM | 61% |
| O=C(c1ccc(Nc2ncc(Cl)c(-c3cc4ccccc4s3)n2)cc1)N1CCC(N2CCCC2)CC1 | binding, competition with immobilised ligand | 1 µM | 72% |
| c1cncc(-c2cccc(Nc3nccc(NC4CCCCC4)n3)c2)c1 | binding, competition with immobilised ligand | 10 µM | 29% |
| FC(F)(F)c1ccc2c(c1)nc(-c1cccnc1)n2C1CC1 | cell-free assay, competition with immobilised ligand | 1 µM | 99% |
| COc1cnc(Nc2cccc(S(N)(=O)=O)c2)nc1N1CCN(c2ccccc2)C(=O)C1 | binding, competition with immobilised ligand | 1 µM | 100% |
| CSc1cccnc1N1CCN(Cc2nc3ccccc3[nH]2)CC1 | cell-free assay, competition with immobilised ligand | 1 µM | 100% |
| CN(C)c1nccc(-c2cnc3ncccn23)n1 | binding | 1 µM | 78% |
| O=C(NCC1CCOCC1)c1n[nH]cc1NC(=O)c1c(F)cccc1F | binding, competition with immobilised ligand | 1 µM | 100% |
| COc1ncc2cc3ccccc3nc2c1C#N | cell-free assay, competition with immobilised ligand | 5 µM | 90% |
| COc1ccc2c(c1)O[C@@H](c1ccc(OC)c(OC)c1)C[C@H]2NC(=O)C1(c2ccc3c(c2)OC(F)(F)O3)CC1 | cell-free assay, competition with immobilised ligand | 1 µM | 100% |
| COc1cnc(Nc2cccc(S(N)(=O)=O)c2)nc1N1CCN(c2ccccc2)CC1 | binding, competition with immobilised ligand | 1 µM | 85% |
| CN(C)c1ncc(F)c(-c2cnn3ncccc23)n1 | binding | 1 µM | 100% |
| O=C(c1ccc(Nc2nccc(-c3cc4ccccc4s3)n2)cc1)N1CCC(N2CCCC2)CC1 | binding, competition with immobilised ligand | 1 µM | 0.6% |
| C[C@H]1CCN(c2nccc(-c3cnn4ncccc34)n2)C1 | binding | 1 µM | 100% |
| CN(c1ccnc(CNc2nc(Nc3ccc4c(c3)CC(=O)N4)ncc2C(F)(F)F)n1)S(C)(=O)=O | cell-free assay, competition with immobilised ligand | 1 µM | 100% |
| Cc1cnn2ncc(-c3ccnc(N(C)C)n3)c2c1 | binding | 1 µM | 87% |
| O=C(c1ccc(Nc2ncc(Cl)c(-c3ccc(Cl)s3)n2)cc1)N1CCC(N2CCCC2)CC1 | binding, competition with immobilised ligand | 1 µM | 32% |
